Assay outcomes: PubChem, several laboratories
UCH37 DUB inh – inhibitors of human UCH37 deubiquitinase, primary screen, biochemical, Ub-AMC cleavage, fluorescence; Ubiquitin carboxyl-terminal hydrolase isozyme L5 (Homo sapiens), Q9Y5K5; purified proteasome/UCH37; inhibition, % (test concentration not listed); 0.33% of 330,000 active;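 active = mean inhibition over replicate wells above about 20%, limit read from the data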;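 note: 0% = compound-free wells with enzyme and 100% = wells lacking proteasome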
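System: Proteasome-associated human UCH37 deubiquitinase; Input: 0.15 nM proteasome in added enzyme buffer; Also added: Ub-AMC substrate from 1 µM stock; Incubation: 30 min compound-proteasome preincubation then 25 min substrate reaction, room temperature; Detection: fluorescence, ex 355 nm, em 460 nm; Read-out: % inhibition of Ub-AMC cleavage fluorescence; Benchmarks: no-proteasome and no-compound wells.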
MT1-MMP act inh – blockers of MT1-MMP proenzyme processing, primary screen, HT1080 RFP-PRO-GFP cells, GFP/RFP fluorescence; Matrix metalloproteinase-14 (Homo sapiens), P50281; AID 651647, 2012; GFP/RFP ratio fluorescence, overnight; percent of plate control window, DMSO zero; GFP/RFP ratio change, % at 20 µM; 0.061% of 360,000 active;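 active = GFP/RFP ratio change of at least 30% with cell ATP level not reduced by more than half and red fluorescence within 50% of control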
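Compound: 20 µM single dose, 1% DMSO / System: HT1080 RFP-PRO-GFP cells / Controls: DMSO and RFP-L50D-GFP cell wells / Read-out basis: GFP/RFP fluorescence ratio / Schedule: overnight compound exposure at 37 °C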
DAGLB inh – DAGLB lipase inhibitors, primary screen, biochemical, fluorescence, HTS. HEK293T DAGLB membrane lysate, EnzChek fluorogenic substrate. inhibition, % at 5.17 µM. 0.059% of 340,000 active. AID 504411, 2011; in the data active = inhibition above about 34%;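 note: 0% = enzyme with vehicle and 100% = wells lacking enzyme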
Target sequence (Q8NCG7 whole entry, looked up): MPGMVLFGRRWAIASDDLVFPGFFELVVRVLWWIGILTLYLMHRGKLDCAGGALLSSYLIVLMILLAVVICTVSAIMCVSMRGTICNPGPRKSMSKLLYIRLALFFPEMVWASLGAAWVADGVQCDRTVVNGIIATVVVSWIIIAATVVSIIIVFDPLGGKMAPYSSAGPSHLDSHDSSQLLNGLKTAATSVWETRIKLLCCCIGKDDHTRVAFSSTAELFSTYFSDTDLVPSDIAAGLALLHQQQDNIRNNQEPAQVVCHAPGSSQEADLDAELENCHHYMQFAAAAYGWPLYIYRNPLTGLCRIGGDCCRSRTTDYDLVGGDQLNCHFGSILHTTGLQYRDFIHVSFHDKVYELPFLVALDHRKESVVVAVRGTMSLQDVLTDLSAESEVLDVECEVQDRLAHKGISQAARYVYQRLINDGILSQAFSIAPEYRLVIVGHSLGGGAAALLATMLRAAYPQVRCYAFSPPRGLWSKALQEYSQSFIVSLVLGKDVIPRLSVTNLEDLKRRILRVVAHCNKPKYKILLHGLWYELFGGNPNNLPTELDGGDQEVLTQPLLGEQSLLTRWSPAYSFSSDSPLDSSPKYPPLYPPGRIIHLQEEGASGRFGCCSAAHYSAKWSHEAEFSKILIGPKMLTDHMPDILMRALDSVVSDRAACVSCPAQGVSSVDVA
CendR NRP1 mod – modulators of CendR peptide binding to NRP-1, primary screen, biochemical, fluorescence polarization, uHTS. Neuropilin-1 (Homo sapiens), O14786. FAM-RPARPAR peptide binding to NRP-1. inhibition, % at 25 µM. 0.85% of 360,000 active. AID 602438, 2012;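 active = inhibition or corrected inhibition above about 18%, plus a signal ratio from 0.5 to 1.5, limit read from the data, passing the limit was not always enough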
Fh CTSL1 inh – Fasciola hepatica cathepsin L1 inhibitors, primary screen, counter-screen for PFM18AAP inhibitor project, biochemical, QFRET, fluorogenic peptide substrate; 0.49% of 300,000 active; inhibition, % at 5.96 µM; recombinant F. hepatica cathepsin L1, Z-Leu-Arg-MCA fluorescence;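 active = inhibition above the mean of all tested compounds plus 3 SD, set per screening campaign, cut at about 17% in these data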;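 note: 0% = plate median of test compound wells and 100% = 1 µM Z-Phe-Ala-diazomethylketone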
Active calls of the source: *. Hits are enriched below; roughly 1.5% of the tested compounds scored in any of these assays.

`Fc1ccc(C=NNC(=S)Nc2cccnc2)cc1` gave UCH37 DUB inh 4.
CNc1ccccc1 was read as UCH37 DUB inh -3, MT1-MMP act inh 0, DAGLB inh 1 and CendR NRP1 mod -3.
Screening COc1ccc(CC(=O)NN=Cc2cc([N+](=O)[O-])cc(Br)c2O)cc1 returned UCH37 DUB inh 9.
Screening CNC(=O)C1(CC(C)C)C=CCN1C(C)=O (stereo not drawn) returned UCH37 DUB inh 0, MT1-MMP act inh 1, DAGLB inh -5, CendR NRP1 mod 13 and Fh CTSL1 inh -1.
`CCOc1ccccc1NC(=O)Cn1cnc2c(cnn2-c2ccc(C)c(C)c2)c1=O` gave UCH37 DUB inh -1, MT1-MMP act inh 0, DAGLB inh 0, CendR NRP1 mod 38* and Fh CTSL1 inh -1.
Screening N#CC(C#N)=Cc1cc2ccccc2nc1N1CCCCC1 returned UCH37 DUB inh 2, MT1-MMP act inh -3, DAGLB inh -1, CendR NRP1 mod 33* and Fh CTSL1 inh -1.
For COC(=O)CCC(=O)OC1(C)C(=O)C=C2C=C(C3CC3)N(CCc3ccccn3)C=C2C1=O (stereo not drawn) the results were UCH37 DUB inh 7, MT1-MMP act inh -3, DAGLB inh 1, CendR NRP1 mod 30* and Fh CTSL1 inh 2.
For CON=C(C)c1ncc(C(F)(F)F)cc1N1CCOCC1 the results were UCH37 DUB inh -3.
Screening O=C(NC(=S)Nc1ccccc1N1CCCC1)c1ccccc1Br returned MT1-MMP act inh 3, DAGLB inh -20, CendR NRP1 mod -12 and Fh CTSL1 inh 23*.
`Brc1cc(C=Nn2cnnc2)oc1Br` gave UCH37 DUB inh 8.
CC(=O)C[C@H]1c2cc(C(F)(F)F)ccc2S(=O)(=O)N1C1CCCCC1 was read as UCH37 DUB inh 4, MT1-MMP act inh -2, DAGLB inh -3, CendR NRP1 mod 27* and Fh CTSL1 inh -2.
CN(C)c1ncnc2c1ncn2C1CCCCO1 (stereo not drawn) was read as UCH37 DUB inh 1, MT1-MMP act inh -2, DAGLB inh -1 and CendR NRP1 mod 4.
COc1ccc(NCc2nnc(SCC(=O)NCc3ccccc3)n2-c2ccccc2OC)cc1 was read as UCH37 DUB inh -5, MT1-MMP act inh 12, DAGLB inh 0, CendR NRP1 mod 29* and Fh CTSL1 inh 0.
Screening Cc1ccc(-c2nn(-c3ccccc3)cc2CO)cc1 returned UCH37 DUB inh 2, MT1-MMP act inh 3, DAGLB inh -10, CendR NRP1 mod 4 and Fh CTSL1 inh 1.
Nc1c(C(=O)NCc2cccnc2)sc(=S)n1-c1ccccc1 was read as UCH37 DUB inh 10, DAGLB inh 0, CendR NRP1 mod 2 and Fh CTSL1 inh -2.
`CC(=O)N(c1ccccc1C)C1CCCC1` gave UCH37 DUB inh 1, MT1-MMP act inh 0, DAGLB inh 0, CendR NRP1 mod 15 and Fh CTSL1 inh 6.
CC1(OC(=O)c2ccc(Cl)nc2)C(=O)C=C2C=C3CCCN3C=C2C1=O (stereo not drawn) was read as UCH37 DUB inh 5, MT1-MMP act inh 6, DAGLB inh -1, CendR NRP1 mod 51* and Fh CTSL1 inh 4.
For CCOc1ccc(N(CC(=O)NCc2ccco2)C(=O)CCC(=O)Nc2ccccn2)cc1 the results were UCH37 DUB inh 4, MT1-MMP act inh -4, DAGLB inh 0 and CendR NRP1 mod 5.
Screening NC(=S)N/N=C\c1c2ccccc2cc2ccccc12 returned MT1-MMP act inh 7, DAGLB inh -1, CendR NRP1 mod 6 and Fh CTSL1 inh 84*.
`COC(=O)c1c(NC(=O)C(=O)NCCCN2CCOCC2)sc2c1CCC2` gave UCH37 DUB inh 5, MT1-MMP act inh -1, DAGLB inh -2, CendR NRP1 mod 9 and Fh CTSL1 inh 23*.
`CC(C)CCNc1nc(-c2ccco2)c2c(c1C#N)CCCC2` gave UCH37 DUB inh -442, MT1-MMP act inh -7, DAGLB inh -5, CendR NRP1 mod -29 and Fh CTSL1 inh 19*.
N#Cc1ccc(COC(=O)c2cnc(Cl)c(Cl)c2)cc1 was read as UCH37 DUB inh 1, MT1-MMP act inh 0, DAGLB inh -5, CendR NRP1 mod 25* and Fh CTSL1 inh -1.
For CC(OC(=O)C1CCCC1)C(=O)Nc1ncc(Cl)cc1Cl (stereo not drawn) the results were UCH37 DUB inh -3, MT1-MMP act inh -4, DAGLB inh 0 and CendR NRP1 mod 22*.
C[C@@]12CCC3[C@@](CCC4[C@@]3(C)CCC[C@@]4(C)C(=O)NC3CCCCC3)(CC1=O)C2 (stereo partly drawn) was read as UCH37 DUB inh 0, MT1-MMP act inh -10, DAGLB inh -11 and CendR NRP1 mod 32*.
`COc1ccc(CNC(=O)CC(C)=NNC(=O)COc2ccc(C)cc2Br)cc1` gave UCH37 DUB inh 0.
O=[N+]([O-])c1ccc(NN=Cc2ccccc2)cc1 was read as UCH37 DUB inh -3.
Screening C=C(C)CNC(=S)NN=C(C)c1cccc(NC(C)=O)c1 returned UCH37 DUB inh 6.
For O=C(CNC(=O)c1cccc(F)c1)NN=Cc1ccc(O)c([N+](=O)[O-])c1 the results were UCH37 DUB inh 17.
`COc1ccc(-n2c(=O)c3c4c(sc3n3c(=S)[nH]nc23)CCC4)cc1` gave UCH37 DUB inh 3, MT1-MMP act inh 0, DAGLB inh 0, CendR NRP1 mod -10 and Fh CTSL1 inh 17*.
For COc1ccc(/C=N/c2oc(C)c(C)c2C#N)c(OC)c1 the results were MT1-MMP act inh 3, DAGLB inh -2, CendR NRP1 mod -3 and Fh CTSL1 inh -6.
`CN(N=Cc1ccncc1)c1cnn(-c2ccc(F)c(Cl)c2)c(=O)c1Cl` gave UCH37 DUB inh 0.
For Cc1ccc(NC(=O)c2ccc(CN3CCc4ccccc4C3)cc2)cc1 the results were UCH37 DUB inh 22*, MT1-MMP act inh -1, DAGLB inh -3, CendR NRP1 mod -3 and Fh CTSL1 inh -2.
